ChEMBL document CHEMBL3352483, “Synthesis, structure-activity relationships and biological evaluation of barbigerone analogues as anti-proliferative and anti-angiogenesis agents” (Bioorg Med Chem Lett, 2014)

What was measured:
Type in all cases: functional, cell-based
[1] = tested on: HepG2; assay: Antiproliferative activity against human HepG2 cells after 24 hrs by MTT assay; settings: HepG2, 24 h
How it was run: (§1)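 MTT proliferation assay on HUVECs and on HepG2, A375, U251, B16 and HCT116 cells. Results reported as IC50.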

[2] = tested on: HUVEC; assay: Antiproliferative activity against HUVEC after 24 hrs by MTT assay; settings: Homo sapiens; how it was run: as §1
[3] = Antiproliferative activity against human HCT116 cells after 24 hrs by MTT assay; settings: HCT-116, 24 h; how it was run: as §1
[4] = tested on: A-375; assay: Antiproliferative activity against human A375 cells after 24 hrs by MTT assay; settings: A-375, 24 h; how it was run: as §1
[5] = tested on: B16; assay: Antiproliferative activity against mouse B16 cells after 24 hrs by MTT assay; settings: B16, 24 h; how it was run: as §1
[6] = tested on: U-251; assay: Antiproliferative activity against human U251 cells after 24 hrs by MTT assay; settings: U-251, 24 h; how it was run: as §1

IC50 [1] [µM] | IC50 [4] [µM] | IC50 [5] [µM] | IC50 [6] [µM] | SMILES | IC50 [2] [µM] | IC50 [3] [µM]
6.55 | > 10 | 8.55 | > 10 | COc1cc(OC)c(-c2coc3cc(OCc4ccccc4C(F)(F)F)ccc3c2=O)cc1OC | > 10 | 4.76
1.32 | 1.64 | 2.33 | 6.75 | COc1cc(OC)c(-c2coc3cc(OCc4ccccc4)ccc3c2=O)cc1OC | 9.75 | 2.28
> 10 | > 10 | > 10 | > 10 | CCOc1ccccc1-c1coc2c3c(ccc2c1=O)OC(C)(C)C=C3 | > 10 | > 10
> 10 | > 10 | > 10 | > 10 | COc1ccc(-c2coc3c4c(ccc3c2=O)OC(C)(C)C=C4)cc1OC | > 10 | > 10
> 10 | > 10 | > 10 | > 10 | COc1ccccc1-c1coc2c3c(ccc2c1=O)OC(C)(C)C=C3 | > 10 | > 10
> 10 | > 10 | > 10 | > 10 | COc1cc(OC)cc(-c2coc3c4c(ccc3c2=O)OC(C)(C)C=C4)c1 | > 10 | > 10
> 10 | > 10 | > 10 | > 10 | CC1(C)C=Cc2c(ccc3c(=O)c(-c4cccc(C(F)(F)F)c4)coc23)O1 | > 10 | > 10
> 10 | > 10 | > 10 | > 10 | COc1cc(OC)c(-c2coc3cc(OCCN4CCOCC4)ccc3c2=O)cc1OC | > 10 | > 10
2.04 | 2.64 | 5.2 | 9.4 | COc1ccc2c(=O)c(-c3cc(OC)c(OC)cc3OC)coc2c1 | > 10 | 9.17
> 10 | > 10 | > 10 | > 10 | COc1ccc(OC)c(-c2coc3c4c(ccc3c2=O)OC(C)(C)C=C4)c1 | > 10 | > 10
> 10 | > 10 | > 10 | > 10 | CC(=O)c1ccc(-c2coc3c4c(ccc3c2=O)OC(C)(C)C=C4)cc1 | > 10 | > 10
2.18 | 2.85 | 8.9 | > 10 | COc1cc(OC)c(-c2coc3cc(OCc4ccccc4Br)ccc3c2=O)cc1OC | > 10 | 4.55
> 10 | > 10 | > 10 | > 10 | CCOc1ccc(-c2coc3c4c(ccc3c2=O)OC(C)(C)C=C4)cc1 | > 10 | > 10
1.05 | 1 | 1.18 |  | COc1cc(OC)c(-c2coc3cc(OCc4ccc(Br)cc4)ccc3c2=O)cc1OC | > 10 | 1.98
> 10 | 7.25 | 1.91 | 5.85 | CC1(C)C=Cc2c(ccc3c(=O)c(-c4ccc(C(F)(F)F)cc4)coc23)O1 | > 10 | 7
> 10 | > 10 | > 10 | > 10 | COc1cccc(C(=O)Oc2ccc3c(=O)c(-c4cc(OC)c(OC)cc4OC)coc3c2)c1 | > 10 | > 10
> 10 | > 10 | > 10 | > 10 | CC1(C)C=Cc2c(ccc3c(=O)c(-c4cccc(C=O)c4)coc23)O1 | > 10 | > 10
4.23 | 1.55 | 7 | 6.18 | COc1cc(OC)c(-c2coc3cc(OCc4ccc(C#N)cc4)ccc3c2=O)cc1OC |  | 4.22
